Results as given in ChEMBL document CHEMBL1145518, “Potent immune-modulating and anticancer effects of NKT cell stimulatory glycolipids” (2007).
The source made the active and inactive calls. The rule behind the calls is not given here.

Assays:
[1] = Induction of IFN-gamma secretion in human CD161+ CD3+ NKT cells at 10 ug/ml after 18 hrs relative to basal level; type: functional
Outline: (§1)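 Human Vα24i NKT cell lines were expanded for 10 days on irradiated (3,000 rad) autologous immature DCs with 10 units/ml IL-2. The cells (1 × 10^5) were cocultured with 5 × 10^4 irradiated immature CD14+ DCs plus glycolipid at 10 μg/ml. Supernatants were collected at 18 h and read on a 22-plex Luminex bead panel. Triplicates, mean ± SD.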

[2] = Induction of IL2 secretion in human CD161+ CD3+ NKT cells at 10 ug/ml after 18 hrs relative to basal level; type: functional; outline: as §1
[3] = Induction of IL12p70 secretion in human CD161+ CD3+ NKT cells at 10 ug/ml after 18 hrs relative to basal level; type: functional; outline: as §1
[4] = Induction of IL12p40 secretion in human CD161+ CD3+ NKT cells at 10 ug/ml after 18 hrs relative to basal level; type: functional; outline: as §1
[5] = Induction of RANTES secretion in human CD161+ CD3+ NKT cells at 10 ug/ml after 18 hrs relative to basal level; type: functional; outline: as §1
[6] = Induction of MIPalpha secretion in human CD161+ CD3+ NKT cells at 10 ug/ml after 18 hrs relative to basal level; type: functional; outline: as §1
[7] = Induction of IL8 secretion in human CD161+ CD3+ NKT cells at 10 ug/ml after 18 hrs relative to basal level; type: functional; outline: as §1
[8] = Induction of TNFalpha secretion in human CD161+ CD3+ NKT cells at 10 ug/ml after 18 hrs relative to basal level; type: functional; outline: as §1
Mus musculus [9] = test: Increase in CD8/CD4 T cell ratio in BALB/c mouse at 2 ug, iv after 72 hrs by flow cytometry; type: functional, organism-based
TC1 = test: Antitumor activity in TC1 cells xenografted C57BL/6 mouse assessed as suppression of tumor growth at 2 ug, iv; type: functional, cell-based
Outline: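 C57BL/6 mice (n = 5/group) were inoculated i.v. with TC-1 lung cancer cells. They were then treated i.v. with 2 μg glycolipid per mouse, or 100 μl of 1% DMSO, twice weekly for 4 weeks. Kaplan–Meier survival and body weight were followed, with tumor-free mice as an additional control.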

4T1 = test: Antitumor activity in mouse 4T1 cells xenografted BALB/c mouse assessed as suppression of tumor growth at 2 ug, iv; type: functional, cell-based
Outline: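 BALB/c mice (n = 6) were inoculated s.c. with 4T1 breast cancer cells. From day 3 they were treated i.v. with glycolipid or vehicle twice weekly for 4 weeks. Tumor volume was recorded every 3 days for 1 month, and survival was monitored up to 54 days.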

Mus musculus [10] = test: Induction of IL2 secretion in BALB/c mouse serum at 2 ug, iv after 2 hrs relative to control; type: functional
Outline: (§2)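 BALB/c mice received an i.v. injection of 100 μl of glycolipid diluted to 20 μg/ml in saline from DMSO stock, with 1% DMSO as vehicle. Serum cytokines/chemokines were measured at 2 and 18 h after injection.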

Mus musculus [11] = test: Induction of IL12p70 secretion in BALB/c mouse serum at 2 ug, iv after 18 hrs relative to control; type: functional; outline: as §2
Mus musculus [12] = test: Induction of IL12p40 secretion in BALB/c mouse serum at 2 ug, iv after 18 hrs relative to control; type: functional; outline: as §2
Mus musculus [13] = test: Induction of RANTES secretion in BALB/c mouse serum at 2 ug, iv after 2 hrs relative to control; type: functional; outline: as §2
Mus musculus [14] = test: Induction of MIPbeta secretion in BALB/c mouse serum at 2 ug, iv after 2 hrs relative to control; type: functional; outline: as §2
Mus musculus [15] = test: Induction of MCP1 secretion in BALB/c mouse serum at 2 ug, iv after 2 hrs relative to control; type: functional; outline: as §2
Mus musculus [16] = test: Induction of KC secretion in BALB/c mouse serum at 2 ug, iv after 2 hrs relative to control; type: functional; outline: as §2
Mus musculus [17] = test: Induction of IL3 secretion in BALB/c mouse serum at 2 ug, iv after 2 hrs relative to control; type: functional; outline: as §2
Mus musculus [18] = test: Induction of GM-CSF secretion in BALB/c mouse serum at 2 ug, iv after 2 hrs relative to control; type: functional; outline: as §2
Mus musculus [19] = test: Induction of IL4 secretion in BALB/c mouse serum at 2 ug, iv after 2 hrs relative to control; type: functional; outline: as §2
Mus musculus [20] = test: Induction of IL10 secretion in BALB/c mouse serum at 2 ug, iv after 18 hrs relative to control; type: functional; outline: as §2
Mus musculus [21] = test: Induction of IL13 secretion in BALB/c mouse serum at 2 ug, iv after 2 hrs relative to control; type: functional; outline: as §2
[22] = Induction of IL3 secretion in human CD161+ CD3+ NKT cells at 10 ug/ml after 18 hrs relative to basal level; type: functional; outline: as §1
[23] = Induction of IL15 secretion in human CD161+ CD3+ NKT cells at 10 ug/ml after 18 hrs relative to basal level; type: functional; outline: as §1
[24] = Induction of IL6 secretion in human CD161+ CD3+ NKT cells at 10 ug/ml after 18 hrs relative to basal level; type: functional; outline: as §1
[25] = Induction of IL10 secretion in human CD161+ CD3+ NKT cells at 10 ug/ml after 18 hrs relative to basal level; type: functional; outline: as §1
[26] = Induction of IL13 secretion in human CD161+ CD3+ NKT cells at 10 ug/ml after 18 hrs relative to basal level; type: functional; outline: as §1
HeLa [27] = test: Activation of TCR in human HeLa cells overexpressing CD1d assessed as increase in CD3epsilon phosphorylation; type: cell-based
Outline: (§3)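 Human HeLa, HeLa-CD1d or autologous immature DCs were loaded with glycolipid at 10 μg/ml, or DMSO, for 2 h. Then 3 × 10^5 naïve CD161+/CD3+ NKT cells were added; these were bead-isolated and kept in 100 units/ml IL-2. After 5–10 min the cells were washed and lysed at 4°C. Phospho-CD3ε, ERK1/2 (Thr-185/Tyr-187) and CREB (Ser-133) were read by Luminex bead assay as median fluorescence normalized to total protein, expressed as fold over 1% DMSO.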

HeLa [28] = test: Activation of TCR in human HeLa cells overexpressing CD1d assessed as increase in ERK1/2 phosphorylation; type: cell-based; outline: as §3
dendritic [29] = test: Activation of TCR in human immature dendritic cells assessed as increase in ERK1/2 phosphorylation; type: cell-based; outline: as §3
dendritic [30] = test: Activation of TCR in human immature dendritic cells assessed as increase in CREB phosphorylation; type: cell-based; outline: as §3
Mus musculus [31] = test: Activation of dendritic cells in BALB/c mouse at 2 ug, iv after 72 hrs by flow cytometry; type: functional, organism-based
Outline: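 BALB/c mice (n = 4/group) were given 100 μl of glycolipid at 20 μg/ml in saline i.v., or 100 μl of 1% DMSO. Spleens were harvested after 72 h and splenocyte subsets counted by flow cytometry: mature DCs as CD11c+/CD80+/CD86+, activated NK as U5A2-13Ag+/CD3−/CD69+, activated NKT as U5A2-13Ag+/CD3+/CD69+. Assays were run in duplicate, mean ± SD.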

| Compound | Activity [1] | Activity [2] | Activity [3] | Activity [4] | Activity [5] | Activity [6] | Activity [7] | Activity [8] | Activity (Mus musculus [9]) | Activity (TC1) | Activity (4T1) | Activity (Mus musculus [10]) | Activity (Mus musculus [11]) | Activity (Mus musculus [12]) | Activity (Mus musculus [13]) | Activity (Mus musculus [14]) | Activity (Mus musculus [15]) | Activity (Mus musculus [16]) | Activity (Mus musculus [17]) | Activity (Mus musculus [18]) | further results |
| --- | --- | --- | --- | --- | --- | --- | --- | --- | --- | --- | --- | --- | --- | --- | --- | --- | --- | --- | --- | --- | --- |
| CCCCCCCCCCCCCCCCCCCCCCCCCC(=O)N[C@@H](CO[C@H]1O[C@H](CO)[C@H](O)[C@H](O)[C@H]1O)[C@H](O)[C@H](O)CCCCCCCCCCCCCC [RGI-7000] | 3.4 | 2.3 | 1.8 | 1.4 | 1.6 | 2.9 | 1.7 | 7.7 | Active | Active | Active | 58.9 | 3.2 | 2.8 | 2.6 | 3.6 | 18.7 | 30.5 | 3 | 13.1 | Activity (Mus musculus [19]): 240; Activity (Mus musculus [20]): 3.6; Activity (Mus musculus [21]): 15.1; Activity [22]: 1.9; Activity [23]: 2.6; Activity [24]: 1.8; Activity [25]: 1.2; Activity [26]: 1.8; Activity (HeLa [27]): 7.3; Activity (HeLa [28]): 6.6; Activity (dendritic [29]): 30; Activity (dendritic [30]): 68; Activity (Mus musculus [31]): Active |
| CCCCCCCCCCCCCCCCCCCCCCCCCC(=O)N[C@@H](CO[C@H]1O[C@H](CO)[C@H](O)[C@H](O)[C@H]1O)[C@H](O)[C@H](O)CCc1ccccc1 | 6.6 | 2.8 | 3.2 | 1.8 | 2.5 | 3.6 | 3 | 7.6 | Active | Active | Active | 75.3 | 6.6 | 3.5 | 2.1 | 5.3 | 32.9 | 19.2 | 38.8 | 7.9 | Activity (Mus musculus [19]): 115; Activity (Mus musculus [20]): 2.2; Activity (Mus musculus [21]): 12.6; Activity [22]: 1.7; Activity [23]: 2.3; Activity [24]: 2.8; Activity [25]: 1.2; Activity [26]: 2.3; Activity (HeLa [27]): 7.3; Activity (HeLa [28]): 6.6; Activity (dendritic [29]): 35; Activity (dendritic [30]): 158; Activity (Mus musculus [31]): Active |
